# Source: PubChem
# This is a sample that favours compounds with a hit; in the whole collection about 3.5% have one here.
# ABCB1 inh = blocks JC-1 efflux by human ABCB1 transporter; P08183; CCRF-Adr cells, flow cytometry; inhibition, % at 6.6 µM; 0.067% of 190,000 active; AID 1326; in the data active = inhibition above about 40%;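 also: 0% = vehicle and 100% = reference inhibitor; higher value means more JC-1 retained so stronger ABCB1 efflux block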
# ABCG2 inh = blocks JC-1 efflux by human ABCG2 transporter. IgMXP3 cells, flow cytometry. AID 1325. 0.1% of 190,000 active. inhibition, % at 6.6 µM. Q9UNQ0;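 active = inhibition above 80%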;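 also: 0% = DMSO and 100% = nicardipine control wells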
#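 Times: 10 min at 25 °C | Test system: Two drug-resistant human cell lines, ABCG2 and ABCB1 | Quantity: 3 million cells/mL final, two lines in 1:1 ratio | Signal: Flow cytometry, 530 nm JC-1 signal | Dosing: Compound at 6.6 µM | Controls: Nicardipine and DMSO wells | Reagent: JC-1 as fluorescent efflux pump substrate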
# MEKK2 WT-MEK5 = raises or lowers MEK5 binding to wildtype human MEKK2 PB1 domain; Q9Y2U5; bead flow cytometry, Alexa488-MEK5 binding to MEKK2 WT; actives lie on both sides; binding response (% of control), % at 10 µM; 1.1% of 290,000 active; AID 1531; in the data active = binding response below about 67% or above about 130%
# MEKK2mut PB1 HTS = signal of MEK5 binding to mutant human MEKK2 PB1 domain; bead flow cytometry, Alexa488-MEK5 binding to MEKK2 mutant; percent response, % at 10 µM; 0.35% of 290,000 active; in the data active = percent response above about 24%, passing the limit was not always enough
# WT yeast gro inh = growth inhibition of WT yeast, mitochondrial fusion screen | mitochondrial fusion phenotypic screen, WT strain | inhibition, % at 10 µM | AID 1362 | 2.1% of 190,000 active; in the data active = inhibition above about 58%; tested in S. cerevisiae
# MEKK3 PB1 HTS = modulators (inhibitors or enhancers) of MEK5 binding to human MEKK3 PB1 domain; Q99759; bead-based flow cytometry, Alexa488-MEK5 binding to MEKK3; actives lie on both sides; 0 = blocked by unlabeled MEK5, 100 = vehicle; binding response (% of control), % at 10 µM; 1.4% of 290,000 active; AID 1529;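 active = binding response more than 3 SD above or below the average of its plate-row segment, actives on both sides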;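 also: Alexa488 bead fluorescence after subtracting the streptavidin-only scavenger bead signal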
# Target sequence (Q99759 whole entry, looked up, the tested form may be a part): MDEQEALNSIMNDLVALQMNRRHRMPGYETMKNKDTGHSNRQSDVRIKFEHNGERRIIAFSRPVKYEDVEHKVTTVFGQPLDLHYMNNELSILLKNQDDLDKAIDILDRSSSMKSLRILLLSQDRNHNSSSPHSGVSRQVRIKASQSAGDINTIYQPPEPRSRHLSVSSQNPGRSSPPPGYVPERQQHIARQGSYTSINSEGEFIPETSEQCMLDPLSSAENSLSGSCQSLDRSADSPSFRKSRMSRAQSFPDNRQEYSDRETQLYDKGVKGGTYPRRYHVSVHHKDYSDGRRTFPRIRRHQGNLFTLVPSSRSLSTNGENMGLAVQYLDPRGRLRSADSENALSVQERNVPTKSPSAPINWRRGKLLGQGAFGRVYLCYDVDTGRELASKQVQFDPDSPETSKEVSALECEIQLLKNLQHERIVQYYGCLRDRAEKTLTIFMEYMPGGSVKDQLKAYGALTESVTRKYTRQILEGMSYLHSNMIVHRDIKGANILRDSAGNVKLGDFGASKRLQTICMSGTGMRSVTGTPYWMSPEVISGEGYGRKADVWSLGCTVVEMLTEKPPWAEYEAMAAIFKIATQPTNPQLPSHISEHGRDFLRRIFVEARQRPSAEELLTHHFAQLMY
# MEKK2wt confirm = raises or lowers MEK5 binding to wildtype human MEKK2, retest | shares compounds with MEKK3 PB1 HTS | binding response (% of control), % at 10 µM | 2.4% of 5,900 active | AID 1892 | bead flow cytometry, Alexa488-MEK5 binding to MEKK2 WT; actives lie on both sides; in the data active = binding response below about 16% or above about 210%; inactive = in between
# MEKK2mut confirm = signal of MEK5 binding to mutant human MEKK2, retest. shares compounds with MEKK3 PB1 HTS. bead flow cytometry, Alexa488-MEK5 binding to MEKK2 mutant. percent response, % at 10 µM. 2% of 5,900 active; in the data active = percent response mostly above about 71%, no sharp cut-off; inactive = mostly below about 38%;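 also: higher means compound restores mutant binding toward wildtype level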
# MEKK3 confirm = MEKK3-MEK5 PB1 inhibition, single concentration confirmation; shares compounds with MEKK3 PB1 HTS; bead flow cytometry, Alexa488-MEK5 binding to MEKK3; hits give low values; binding response (% of control), % at 10 µM; 1.8% of 5,900 active;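 active = binding response below 72% of control, or above a set upper limit, though filed actives all read lower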;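 also: 100% = DMSO only wells and 0% = binding blocked by excess unlabeled MEK5; lower values mean stronger disruption of MEK5 binding to MEKK3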
# * hit, by the source's call; · = not tested or not shown; [ ] = dose if it differs, or a comment.
SMILES,ABCB1 inh,ABCG2 inh,MEKK2 WT-MEK5,MEKK2mut PB1 HTS,WT yeast gro inh,MEKK3 PB1 HTS,MEKK2wt confirm,MEKK2mut confirm,MEKK3 confirm
Cc1nnc(SCc2ccccc2CSc2nnc(C)s2)s1,2,4,113,0,6,130*,106,7,107
COC(=O)c1ccccc1NC(=O)CSc1ncn[nH]1,·,·,95,-21,·,93,·,·,·
CCOc1ccccc1C1C(C(=O)Nc2ccccc2OC)=C(C)Nc2nnnn21 (stereo not drawn),1,3,111,26*,·,113,101,4,100
COC(=O)c1ccc(S(=O)(=O)N2CCCN(Cc3cccc(Br)c3F)CC2)n1C,·,·,53*[inhibitor],-38,·,73*[inhibitor],95,-4,98
CC(=O)Nc1ccc(N(C(=O)c2ccco2)C(C(=O)NC2CCCC2)c2ccncc2)cc1 (stereo not drawn),·,·,104,7,·,103,·,·,·
CCCCCCCCC1=NCCc2c1[nH]c1ccccc21,·,·,159*,54*,·,99,157,25,100
O=CNCC(=O)NC1CCCCCC1,0,-5,84,-7,-5,79*[inhibitor],97,-6,100
CC(C)CN1CN(Cc2ccccc2)CNC1=S,1,6,99,-4,-5,100,·,·,·
CSc1nc(Cl)c(Cc2ccc(OC(C)C)cc2)c(N2CCOCC2)n1,1,3,97,-2,4,97,·,·,·
CN(C)C/C=C/C(O)(c1ccccc1)c1ccccc1,·,·,104,3,·,101,·,·,·
Nc1ccc(OCCCc2c(N)nc(N)nc2N)cc1,·,·,110,8,·,82*[inhibitor],120,13,95
Clc1cccc(N/N=C(\Cc2nc3ccccc3[nH]2)c2ccccc2)c1,1,17,138*,5,62,138*,120,6,105
CCN1CCN(Cc2c(O)ccc3c2O/C(=C\C=C\c2ccccc2OC)C3=O)CC1,2,2,95,0,-3,133*,92,-3,97
CNC[C@H](CC1CCCCC1)NC[C@H](Cc1ccccc1)NCCC12CC3CC(CC(C3)C1)C2,·,·,278*,70*,·,109,265*,126*,115
COC(C(=O)Nc1ccnn1C1CCN(Cc2cnn(C(C)C)c2)CC1)c1ccccc1 (stereo not drawn),·,·,107,8,·,104,·,·,·
O=S(=O)(NC1CCCC1)c1ccc(S(=O)(=O)N(Cc2cccs2)CC2CCCO2)cc1 (stereo not drawn),2,5,-2.0*[inhibitor],-31,-3,1.0*[inhibitor],102,4,105
CC(C)COc1cccc(-c2cc(C(=O)N/N=C/c3ccncc3)c3ccccc3n2)c1,·,·,97,-2,·,100,·,·,·
Cc1ccc2nsnc2c1NC(=O)c1cccc([N+](=O)[O-])c1,2,24,110,1,-5,134*,93,-3,93
Cc1nc(SCC(O)CO)c([N+](=O)[O-])[nH]1 (stereo not drawn),0,0,138*,16,-11,112,99,-2,97
CC(=O)N1N=C(c2cccs2)CC1c1cccs1 (stereo not drawn),1,4,98,1,17,101,·,·,·
CN(CC(=O)NCc1ccc(F)cc1)S(=O)(=O)c1cccc2nsnc12,1,5,97,-5,2,98,·,·,·
Cc1cc(C(=O)NCCc2ccc(S(N)(=O)=O)cc2)c(C)o1,·,·,102,8,·,104,·,·,·
CCOC(=O)C1C(=O)C=C(c2cccc(NS(C)(=O)=O)c2)CC1c1ccco1 (stereo not drawn),1,2,102,2,-1,104,·,·,·
CCNC(=O)CSc1nc2cc([N+](=O)[O-])ccc2n1-c1cccc(C(F)(F)F)c1,4,56,119,20,-2,105,·,·,·
Brc1ccc2ncnc(NCc3ccco3)c2c1,0,3,102,-3,-13,105,·,·,·
SMILES,ABCB1 inh,ABCG2 inh,MEKK2 WT-MEK5,MEKK2mut PB1 HTS,WT yeast gro inh,MEKK3 PB1 HTS,MEKK2wt confirm,MEKK2mut confirm,MEKK3 confirm
CCOc1ccccc1NC(=O)COC(=O)C1CC(=O)N(c2c(C)cccc2C)C1 (stereo not drawn),·,·,105,0,·,103,·,·,·
CCOC(=O)CCC(=O)NCc1ccc2c(c1)cc(C)n2C,0,1,77,-4,-14,74*[inhibitor],98,2,98
CCCOc1ccc(C(=O)CCC(=O)OCC(=O)Nc2ccc(Oc3ccccc3)cc2)cc1,1,8,147*,71*,4,110,112,3,108
NS(=O)(=O)c1cccc(NC(=O)COC(=O)CN2C(=O)C3CC=CCC3C2=O)c1 (stereo not drawn),0,3,95,-6,-3,103,·,·,·
COc1ccc(-c2[nH]ncc2CN2CCCCCCC2)c(OC)c1,1,-1,223*,98*,17,108,214*,79*,112
Cc1ccc(NC(=O)CCn2cc(C(F)(F)F)ccc2=O)cc1,·,·,99,2,·,103,·,·,·
CCOC(=O)C1(Cc2ccccc2C)CCCN(C(=O)CCn2nccc2C)C1 (stereo not drawn),1,2,90,-12,-9,95,·,·,·
COc1ccccc1NC(=S)NCCc1ccc(Cl)cc1,1,8,107,4,-1,105,·,·,·
CC(=O)N(C)c1ccc(OCC(O)Cn2c(C)nc3ccccc32)cc1 (stereo not drawn),0,0,115,1,9,135*,98,-2,101
COC(=O)C1CCN(Cc2ccc(OCCCN3CCN(c4ccc([N+](=O)[O-])cc4)CC3)cc2)CC1,1,2,144*,39,34,105,108,-1,86
COc1ccc([N+](=O)[O-])cc1NC(=O)C(C)N1CCCC1 (stereo not drawn),·,·,105,6,·,104,·,·,·
CC1=NN(c2ccccc2)C(=O)/C1=C/C=C/c1ccccc1,0,12,100,-1,8,129*,101,4,101
CC(=O)c1ccc(N=C2C(=O)Nc3ccccc32)cc1,·,·,20*[inhibitor],-8,·,56*[inhibitor],96,-11,95
CCOC(=O)c1ccc(-c2ccc(/C=N/NC(=O)CN(c3ccccc3Cl)S(C)(=O)=O)o2)cc1,0,-1,110,2,10,141*,98,-6,102
